Rows were chosen to be rich in hits. Some 1.9% of all compounds tested hit in one or more screens of this group.
FXN GAA850 act: frataxin GAA850 promoter activation; HEK293 lucGAA850 FXN promoter luciferase reporter, 24 h; percent of 10 µM SAHA response; activation, % at 6 µM; hit rate 0.56% among 360,000; AID 540364;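 active = activation above the average of all compounds screened plus 3 SD, cutoff fixed separately per campaign, cut at about 7.5% in these data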;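 also: 0% = DMSO wells and 100% = 10 µM SAHA wells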
HIF act: HIF pathway transcriptional activation; activation, % at 7.5 µM (by protocol); hit rate 0.32% among 300,000; U2OS HRE-luciferase reporter, luminescence; normalized: DMSO 0%, desferrioxamine 100%;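 active = mean activation of at least 10% of the iron chelator positive control signal, with at least half of replicates also reaching 10%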
Rad51 HR inh: Rad51 (human) homologous recombination inhibition; Q06609; hRad51 DNA strand exchange, fluorescence dequenching; inhibition, % at 10 µM; hit rate 0.085% among 200,000; AID 1385;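 active = inhibition above 40% at the single screening dose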;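 also: 0% = DMSO control wells and 100% = blanks with heterologous ssDNA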
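Test system: preformed human Rad51 ssDNA filaments; also added: Donor/quencher-labelled 47-bp dsDNA substrate; doses: 10 µM final, single point; times: 37 °C 15-min filament assembly, 30-min compound preincubation, 15-min exchange; detection: FRET fluorescence dequenching, excitation 485 nm, emission 520 nm; read-out basis: Fluorescence-based percent inhibition, control- and blank-normalised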
Hsp70 act: Hsp70 transcriptional activation, primary screen; hit rate 0.04% among 200,000; AID 1203; activation, % at 10 µM; HeLa Hsp70 promoter luciferase reporter, luminescence; scaled: vehicle 0, proteasome-inhibitor control 100%;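 active = activation above the mean across all tested compounds plus 3 SD, cutoff set per campaign, cut at about 5.5% in these data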;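 also: 100% = MG132 at 30 µM as the positive control and 0% = DMSO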
ABHD5-PLIN5 inh: inhibitors of human ABHD5-perilipin-5 interaction | Q00G26+Q8WTS1 | Split G. princeps luciferase complementation, luminescence, 4 h | inhibition, % at 4 µM | hit rate 0.78% among 360,000 | AID 602281;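 active = inhibition above the mean inhibition across every tested compound plus 3 SD, cut at about 22% in these data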;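 also: 0% = DMSO only wells and the 100% control is not disclosed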
Target sequence (Q00G26 whole entry, looked up): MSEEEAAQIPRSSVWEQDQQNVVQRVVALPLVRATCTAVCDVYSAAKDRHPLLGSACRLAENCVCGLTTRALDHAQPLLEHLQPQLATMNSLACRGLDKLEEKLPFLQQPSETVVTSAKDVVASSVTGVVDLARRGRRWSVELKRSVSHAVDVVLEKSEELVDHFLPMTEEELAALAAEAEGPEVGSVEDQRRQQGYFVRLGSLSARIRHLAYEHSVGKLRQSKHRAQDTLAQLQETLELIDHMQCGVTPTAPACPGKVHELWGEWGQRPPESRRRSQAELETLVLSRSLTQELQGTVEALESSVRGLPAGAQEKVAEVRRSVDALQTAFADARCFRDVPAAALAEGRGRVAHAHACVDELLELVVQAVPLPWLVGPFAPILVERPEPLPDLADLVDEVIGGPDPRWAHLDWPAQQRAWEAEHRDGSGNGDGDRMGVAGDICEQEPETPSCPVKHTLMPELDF
Target sequence (Q8WTS1 whole entry, looked up): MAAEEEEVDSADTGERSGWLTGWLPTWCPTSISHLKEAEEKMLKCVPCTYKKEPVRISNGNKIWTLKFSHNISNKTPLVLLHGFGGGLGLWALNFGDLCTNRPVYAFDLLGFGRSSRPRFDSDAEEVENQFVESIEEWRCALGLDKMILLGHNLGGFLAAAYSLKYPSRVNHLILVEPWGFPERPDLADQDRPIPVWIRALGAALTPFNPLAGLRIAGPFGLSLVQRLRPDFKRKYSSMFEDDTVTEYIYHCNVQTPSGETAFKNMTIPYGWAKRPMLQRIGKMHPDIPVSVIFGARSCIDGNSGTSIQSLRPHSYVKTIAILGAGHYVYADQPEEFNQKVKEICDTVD
TAG inh: inhibitors of triacylglycerol accumulation | inhibition, % at 12.5 µM | hit rate 0.66% among 230,000 | H9c2 cells, Nile Red lipid (TAG) fluorescence; cells loaded with 200 µM oleic acid;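 active = pattern-corrected inhibition of lipid staining of at least 50% with the nuclear-stain viability signal not falling by more than 50%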;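 also: 0% = DMSO wells and 100% = triacsin C control wells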
* = called active by the depositor; . = no result given; ! = not confirmed by another sample.

SMILES	FXN GAA850 act	HIF act	Rad51 HR inh	Hsp70 act	ABHD5-PLIN5 inh	TAG inh
CC(C)N=c1cc2n(-c3ccc(Cl)cc3)c3ccccc3nc-2cc1Nc1ccc(Cl)cc1	1	0	-28	.	11	137*
c1cc(-c2ccc(CN3CCOCC3)cc2)n2ccnc2c1	3	.	.	.	-1	5
O=C(Nc1ccc(F)cc1)C1CCN(S(=O)(=O)c2ccc3[nH]c(=O)oc3c2)CC1	-1	0	.	.	1	.
CC(=O)Nc1sc(-c2ccccc2)nc1-c1ccccc1	-1	205*	-2	0	5	-14
CN(C(=O)CSc1nnc(-c2ccncc2)n1-c1ccccc1)C1CCS(=O)(=O)C1 (stereo unspecified)	0	0	48*	.	0	6
Cn1c(N/N=C/c2cc3ccccc3nc2Cl)nc2ccccc21	4	22*	-53	0	4	.
COc1ccc(-c2cc(NC=O)c3ncc(-c4ccc(OC)c(OC)c4)n3c2)cc1OC	-4	.	.	.	6	14
COc1ccc2cc(CN(CCc3ccccc3)Cc3nnnn3Cc3ccco3)c(=O)[nH]c2c1	3	0	-14	0	22*	.
Cc1cc(NC(=O)CSc2nnc(COc3ccccc3)n2Cc2ccco2)no1	1	0	-5	0	2	.
COCCNC(=O)C1(C)CCCN(Cc2sc(C)nc2C)C1 (stereo unspecified)	0	.	.	.	-2	1
N#CCSc1ccccc1NC(=O)CN1C(=O)C(=O)N(Cc2ccccc2)C1=O	1	.	.	.	0	6
Cc1cc(-c2csc(N)n2)c(C)n1C	0	0	-4	0	-2	2
CCCC(=O)NC(c1ccc(C(C)C)cc1)c1ccc2cccnc2c1O (stereo unspecified)	-8	119*	.	.	8	.
COc1ccc(OC)c(S(=O)(=O)CC(=O)c2cc3ccc(OC)cc3oc2=O)c1	0	-1	.	.	-9	.
CC(C)c1ccc(N(C(=O)c2snc(C(N)=O)c2N)C(C(=O)NC2CCCC2)c2ccncc2)cc1 (stereo unspecified)	0	44*	.	.	-3	.
COc1ccc(OCCNC(=O)c2ccc3nc(C)c(N(C)C(=O)CCc4ccccc4)n3c2)cc1	-1	.	.	.	0	-4
O=C(O)Cn1ncn(-c2ccc(OC(F)(F)F)cc2)c1=O	0	0	13	0	11	-4
O=C(N/N=C/c1ccccn1)c1cc(C2CC2)nc2ccccc12	1	1	.	.	4	.
COc1ccc(C(=O)c2ccc(Cl)cc2)c(OC)c1OC	0	.	.	.	-8	-14
CN(C)C=Nc1ccc2nc3c(cc2c1)[nH]c1ccccc13	9.2*	5	.	.	-1	.
O=C(NC1CCCCC1)c1cc([N+](=O)[O-])ccc1N1CCCCC1	2	0	118*	0	-4	.
CC1(C(=O)NS(=O)(=O)Cc2ccccc2)CCN1C(=O)CCc1ccccc1 (stereo unspecified)	1	.	.	.	-4	1
CCN(CC)CCOc1ccc(/C(=C(/Cl)c2ccccc2)c2ccccc2)cc1	-3	0	18	0	51*!	19
C=CCNC(=O)CN(Cc1ccccc1)S(=O)(=O)c1ccccc1	1	-1	.	.	-5	.
COc1cccc(/C=N/NC(=O)C(=O)Nc2ccccc2OC(F)(F)C(F)F)c1O	-6	26*	.	0	-2	.
SMILES	FXN GAA850 act	HIF act	Rad51 HR inh	Hsp70 act	ABHD5-PLIN5 inh	TAG inh
CCOC(=O)CN(C(=O)COc1nc(C)cc(C)c1C#N)c1cccc(Cl)c1	-2	25*	-18	.	-2	-30
CC(=O)Nc1cccc(NC(=O)CSc2ncc(C(=O)Nc3ccc(F)cc3)c(=O)n2C)c1	5	-1	.	.	11	8
Fc1cccc(Cc2c(-c3ccccc3)nc3c(Cl)cc(C(F)(F)F)cn23)c1	.	.	.	.	0	.
CCN(CC(O)CON=C1c2ccccc2-c2ccccc21)S(=O)(=O)c1ccc(Cl)cc1 (stereo unspecified)	3	.	0	0	-2	.
COc1ccc(C2c3ccc4ccccc4c3Oc3ncn(CCCN(C)C)c(=N)c32)cc1 (stereo unspecified)	1	0	.	.	22*	.
C[C@H](CO)N1C[C@H](C)[C@@H](CN(C)C(=O)CCC(F)(F)F)OCc2cnnn2CCCC1=O	-1	.	.	.	-5	-3
CCC(=O)c1ccc(OCC(O)CNCCc2ccc(Cl)cc2)cc1 (stereo unspecified)	1	-7	.	.	-2	.
CC(C)C[C@H]1CNC(=S)N1C[C@H]1CCCN1C[C@H](Cc1ccc(O)cc1)N1C[C@H](Cc2ccc(O)cc2)N(CC2CCCCCC2)C1=S	.	.	.	.	27*	.
CCCn1c2ccccc2c2cnn(CC(=O)NC3CCCC(C)C3C)c(=O)c21 (stereo unspecified)	0	13*	.	.	3	.
CCC(=O)NC(c1ccc(C)cc1)c1ccc2cccnc2c1O (stereo unspecified)	-9	97*	.	.	7	77
CCCNC(=O)C[C@@H]1CC[C@H]2NC[C@H](O)COC[C@@H]2O1	.	.	.	.	-6	.
Cc1cc(SCC(=O)N/N=C/c2ccc(O)c(O)c2O)c(C)cc1Br	-3	36*	-10	0	-11	.
CC1CCCN(S(=O)(=O)c2ccc3c(c2)c(=O)nc2ccccn23)C1 (stereo unspecified)	1	0	.	.	-4	.
Cc1cc(C)nc(N/N=C/C2=C(O)CC(c3ccc(F)cc3)CC2=O)n1 (stereo unspecified)	0	22*	15	.	-9	32
CCCCc1ccc(N=N/C(C(=O)Nc2ccccc2OC)=C(/C)O)cc1	0	0	2	0	4	.
CCCCOC(=O)c1ccc(NC(=O)C(=O)NCc2cccnc2)cc1	0	25*	-8	0	4	0
COc1cc(C(=O)Oc2ccccc2/C=N/NC(=O)c2ccc(C)cc2)cc(OC)c1OC	-4	9.6*	-5	0	-4	.
Cc1c(C(=O)OCc2ccccc2)[nH]c2c1C(=O)CC(c1ccco1)C2 (stereo unspecified)	-2	2	3	0	14	8
COc1cc2nc(SCc3ccc(F)cc3)n(Cc3cccs3)c(=N)c2cc1OC	0	-1	-5	0	-1	.
N/C(=N\OC(=O)c1cccs1)c1ccc(Cl)cc1	2	12*	-4	.	-2	-2
Cc1nc2cc(NCc3nc4ccccc4n3Cc3ccccc3)ccc2n1C	-13	1	.	0	22*	-9
COc1cccc(CN(C)C(=O)c2ccc(OCC(=O)N3CCOCC3)c(OC)c2)c1	0	.	.	.	7	2
O=C(CN1C(=O)C2CC=CCC2C1=O)Nc1nccs1 (stereo unspecified)	1	0	52*	.	-1	-13
COC(=O)CN1C(=O)S/C(=C/c2cc(C)n(C)c2C)C1=O	8.8*	3	-10	0	5	.
O=C1CN(S(=O)(=O)c2ccc(Cl)cc2)c2ccccc2N1	-1	1	.	.	-8	3
CCOc1ccccc1NC(=O)COc1ccc2c(c1)OCO2	3	14*	.	.	1	.
CC(=O)N(C1=C(N)C(=O)c2ccccc2C1=O)C(C)C	-1	-1	-2	0	-5	-5

Bioassay records deposited in PubChem by several laboratories.
